pIC50: −log10 of the molar value.
Tests used:
[1] = target: T1, Coagulation factor VII (Homo sapiens, UniProt P08709); assay: Inhibitory activity against coagulation factor VII was determined
T1 sequence (P08709 whole entry): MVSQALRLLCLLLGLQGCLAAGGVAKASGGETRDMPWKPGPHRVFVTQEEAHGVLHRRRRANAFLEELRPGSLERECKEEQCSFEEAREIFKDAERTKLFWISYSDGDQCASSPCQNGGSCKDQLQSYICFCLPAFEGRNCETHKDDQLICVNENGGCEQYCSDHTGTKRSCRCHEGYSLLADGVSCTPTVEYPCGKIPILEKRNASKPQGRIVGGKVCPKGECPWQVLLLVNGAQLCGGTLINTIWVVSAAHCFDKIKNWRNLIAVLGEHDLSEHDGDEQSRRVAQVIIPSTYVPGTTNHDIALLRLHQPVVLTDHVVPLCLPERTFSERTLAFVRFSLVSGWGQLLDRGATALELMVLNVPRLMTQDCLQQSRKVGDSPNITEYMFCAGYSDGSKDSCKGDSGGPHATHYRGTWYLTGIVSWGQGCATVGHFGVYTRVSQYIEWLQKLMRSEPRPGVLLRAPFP

[2] = target: Coagulation factor X (Homo sapiens, UniProt P00742); assay: Inhibitory activity against coagulation factor X was determined
Sequence of Coagulation factor X (P00742 41-179 limits assumed): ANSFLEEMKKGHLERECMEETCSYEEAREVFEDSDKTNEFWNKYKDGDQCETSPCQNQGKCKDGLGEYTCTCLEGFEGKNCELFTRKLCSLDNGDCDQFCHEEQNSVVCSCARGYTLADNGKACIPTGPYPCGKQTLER
Sequence of Coagulation factor X (P00742 235-488 limits assumed): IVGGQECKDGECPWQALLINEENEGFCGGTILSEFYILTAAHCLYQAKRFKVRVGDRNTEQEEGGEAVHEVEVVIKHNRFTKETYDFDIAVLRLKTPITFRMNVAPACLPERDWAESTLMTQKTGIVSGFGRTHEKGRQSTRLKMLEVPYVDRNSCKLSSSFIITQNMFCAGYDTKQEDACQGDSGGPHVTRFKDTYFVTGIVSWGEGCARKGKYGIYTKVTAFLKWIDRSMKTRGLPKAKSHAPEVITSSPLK
How it was run: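 Human factor Xa at 0.3 nM with 0.15 mM S-2765 in 50 mM Tris-HCl pH 8.0, 100 mM NaCl, 0.1% BSA. A405 background was read immediately, then hydrolysis rate (p-nitroaniline release at 405 nm) after 60 min at room temperature. Seven concentrations in duplicate; % inhibition vs control; IC50 by four-parameter logistic fit.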

[3] = tested on: Thrombin (Homo sapiens); assay: Inhibitory activity against thrombin was determined at a concentration of 30 uM

Row | pIC50 [1] | pIC50 [2] | inhibition [3] [%] | Compound
1 | < 4.52 | < 4.52 |  | O=C(Cc1c(F)ccc(NS(=O)(=O)Cc2ccccc2)c1F)NCCCn1ccnc1
2 | < 4.52 | < 4.52 | 22 | N=C(N)c1ccc(CNC(=O)c2cc(NS(=O)(=O)Cc3ccccc3)ccc2Sc2ccccc2)cc1
3 |  | < 4.52 |  | N=C(N)c1ccc(CNC(=O)Cc2c(F)ccc(NCCc3ccccc3)c2F)cc1
4 | 5.60 | < 4.52 |  | CC(C)Nc1ccc(-c2ccccc2)c(CC(=O)NCc2ccc(C(=N)N)cc2)c1O
5 |  | < 4.52 |  | CC(C)Nc1ccc(-c2cccc(N)c2)c(CC(=O)NCc2ccc(C(=N)N)cc2)c1F
6 |  | < 4.52 |  | COc1c(NC(C)C)ccc(-c2ccccc2)c1CC(=O)NCc1ccc(C(=N)N)cc1
7 | < 4.52 |  |  | CN(C)c1ccc(CNC(=O)Cc2c(F)ccc(NS(=O)(=O)Cc3ccccc3)c2F)cc1
8 | 6.30 |  |  | N=C(N)c1ccc(CNC(=O)Cc2c(-c3cccc(N)c3)ccc(NCc3ccccc3)c2F)cc1
9 |  | < 4.52 |  | N=C(N)c1ccc(CNC(=O)Cc2c(-c3ccccc3)ccc(NCCc3ccccc3)c2O)cc1
10 |  | < 4.52 |  | N=C(N)c1ccc(CNC(=O)Cc2c(-c3ccccc3)ccc(NCCc3ccccc3)c2F)cc1
11 | < 4.52 |  |  | N=C(N)c1cccc(CNC(=O)Cc2c(F)ccc(NS(=O)(=O)Cc3ccccc3)c2F)c1
12 | < 4.52 |  |  | O=C(NCC1CCNCC1)c1cc(NS(=O)(=O)Cc2ccccc2)ccc1Sc1ccccc1
13 | < 4.52 | < 4.52 |  | CN(C)c1ccc(CNC(=O)c2cc(NS(=O)(=O)Cc3ccccc3)ccc2Sc2ccccc2)cc1
14 | < 4.52 | < 4.52 |  | N=C(N)NCCCCCNC(=O)Cc1c(F)ccc(NS(=O)(=O)Cc2ccccc2)c1F
15 | < 4.52 |  |  | O=C(Cc1c(F)ccc(NS(=O)(=O)Cc2ccccc2)c1F)NCc1ccncc1
16 | < 4.52 | < 4.52 |  | O=C(NCc1ccncc1)c1cc(NS(=O)(=O)Cc2ccccc2)ccc1Sc1ccccc1
17 | < 4.52 | < 4.52 |  | O=C(Cc1c(F)ccc(NS(=O)(=O)Cc2ccccc2)c1F)NCC1CCNCC1
18 | < 4.52 | < 4.52 |  | N=C(N)c1ccc(CNC(=O)Cc2c(F)ccc(NS(=O)(=O)Cc3ccccc3)c2F)cc1

Reference: ChEMBL document CHEMBL1145113, “Synthesis and crystal structures of substituted benzenes and benzoquinones as tissue factor VIIa inhibitors” (J Med Chem, 2003)
